Experimental data taken from ChEMBL document CHEMBL6083205, “A comprehensive apoptotic assessment of niloticin in cervical cancer cells: a tirucallane-type triterpenoid from Aphanamixis polystachya (Wall.) Parker” (RSC Med Chem, 2024).
pIC50: −log10 of the molar value.

Tested on: HeLa
Assay: Antiproliferative activity against human HeLa cells assessed as inhibition of cell growth incubated for 24 hrs by MTT assay
Type: functional, cell-based
Outline: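 Cells kept in DMEM with 10% FBS and 1% antibiotic-antimycotic at 37 °C and 5% CO2. Seeded at 8 × 10^3 cells per 100 μL and left 24 h, then exposed 24 h to 5, 10, 20, 50 or 100 μM. MTT at 0.5 mg/mL in HBSS was added for 2–4 h at 37 °C in the dark. Formazan was dissolved in DMSO, A570 was read, and IC50 was derived.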

Structure (SMILES) | pIC50
C[C@@H](C[C@@H](O)[C@@H](O)C(C)(C)O)[C@@H]1CC[C@]2(C)C3=CC[C@H]4C(C)(C)C(=O)CC[C@]4(C)[C@H]3CC[C@@]12C | 4.29
C=C(C)[C@@H](O)[C@H](O)C[C@H](C)[C@@H]1CC[C@]2(C)C3=CC[C@H]4C(C)(C)C(=O)CC[C@]4(C)[C@H]3CC[C@@]12C | < 4.00
C[C@@H](C[C@@H](O)[C@H](O)C(C)(C)O)[C@@H]1CC[C@]2(C)C3=CC[C@H]4C(C)(C)C(=O)CC[C@]4(C)[C@H]3CC[C@@]12C | < 4.00
